Laboratory results as given in ChEMBL document CHEMBL1123758, “Thromboxane synthetase inhibitors and antihypertensive agents. 3. N-[(1H-imidazol-1-yl)alkyl]heteroaryl amides as potent enzyme inhibitors” (J Med Chem, 1987).
The source made the active and inactive calls.

Legend:
[1] = molecular target: T1, Thromboxane-A synthase (Rattus norvegicus) (UniProt P49430); details: at 100 µM
T1 sequence (whole entry): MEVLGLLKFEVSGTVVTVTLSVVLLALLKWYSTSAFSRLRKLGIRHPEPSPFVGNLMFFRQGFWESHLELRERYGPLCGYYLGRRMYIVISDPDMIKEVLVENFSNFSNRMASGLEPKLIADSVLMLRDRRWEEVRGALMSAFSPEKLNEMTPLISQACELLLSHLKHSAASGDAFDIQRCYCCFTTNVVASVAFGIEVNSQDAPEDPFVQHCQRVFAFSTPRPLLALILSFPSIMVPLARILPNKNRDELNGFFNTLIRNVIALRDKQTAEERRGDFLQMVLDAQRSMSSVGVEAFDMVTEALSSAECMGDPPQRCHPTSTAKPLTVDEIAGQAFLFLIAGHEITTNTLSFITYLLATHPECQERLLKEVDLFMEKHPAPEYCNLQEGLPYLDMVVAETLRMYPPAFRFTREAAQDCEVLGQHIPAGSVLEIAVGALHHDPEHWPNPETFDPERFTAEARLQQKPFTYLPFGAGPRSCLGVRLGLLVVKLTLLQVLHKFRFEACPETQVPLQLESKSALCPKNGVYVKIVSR

Rattus norvegicus [2] = assay: Antihypertensive activity was measured in spontaneously hypertensive rats (SHR) at 100 mg/kg peroral dose (2 days); NA denotes inactive; type: functional, organism-based; set-up: dose 100 mg/kg
Outline: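 Male 16-week-old Okamoto SHR, mean arterial pressure about 170 mmHg. Dosed by gavage at 100 mg/kg (or less) as a suspension in 2% preboiled starch, with 0.9% NaCl loading at 25 mL/kg. A second identical dose without saline was given 24 h later. Mean arterial pressure was read at 28 h, using one to three rats. Active if ≤116 mmHg in one rat or a two-rat average ≤122 mmHg.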

Thromboxane-A synthase = molecular target: T2, Thromboxane-A synthase (Rattus norvegicus, UniProt P49430); assay: Inhibition of thromboxane formation at a concentration of 10e -6 M.
T2 sequence (P49430 whole entry): T1 sequence (whole entry)

[3] = molecular target: T1, Thromboxane-A synthase (Rattus norvegicus); assay: Inhibition of thromboxane formation at a concentration of 10e -4 M.
Outline: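 Washed SHR platelets in oxygenated Krebs phosphate buffer pH 7.4, (4.5-6.0) × 10^4 platelets/µL, with drug or vehicle, 10 min at 37 °C. Stopped on ice with citric acid. TXB2 in the supernatant was measured by direct RIA. Boiled-sample blanks were subtracted, then percent inhibition of TXB2 formation was calculated. Replicate number varies by entry.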

Rattus norvegicus [4] = assay: Antihypertensive activity was measured in spontaneously hypertensive rats (SHR) at 100 mg/kg peroral dose (2 days); active; type: functional, organism-based; set-up: dose 100 mg/kg
Outline: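 Male Okamoto SHR, 16 weeks old, mean arterial pressure about 170 mmHg. Compound suspended in 2% preboiled starch at 50 mg/mL and given by gavage at 100 mg/kg or less with 0.9% NaCl loading (25 mL/kg). An identical dose without saline followed 24 h later. Mean arterial pressure was read 28 h after the first dose in one to three rats. Active: one rat ≤116 mmHg, or mean of two ≤122 mmHg.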

Row | SMILES | inhibition [1] [%] | Activity (Rattus norvegicus [2]) | IC50 (Thromboxane-A synthase) [µM] | inhibition [3] [%] | Activity (Rattus norvegicus [4])
1 | O=C(NCCCn1ccnc1)c1cc(Br)c(Br)s1 | 100 | inactive | 0.4 |  | 
2 | O=C(NCCCCn1cncn1)c1ccco1 | 22 | inactive |  |  | 
3 | O=C(NCCCCn1ccnc1)c1ccco1 | 87 | inactive |  |  | 
4 | CC(CNC(=O)c1cc2cc(Cl)ccc2[nH]1)Cn1ccnc1 (stereo unspecified) | 100 |  |  |  | 
5 | O=C(NCCCCn1ccnc1)c1cc2ccccc2[nH]1 | 100 | inactive | 0.04 |  | 
6 | O=C(NCCCn1ccnc1)c1ccco1 | 97 | inactive |  |  | 
7 | Cc1cn(CCCNC(=O)c2cc3ccccc3[nH]2)cn1 | 100 | inactive |  |  | 
8 | O=C(NCCCn1ccnc1)c1cc2ccccc2o1 | 97 | inactive | 0.3 |  | 
9 | Cn1c(C(=O)NCCCn2ccnc2)cc2ccccc21 | 89 | inactive |  |  | 
10 | Cc1ccc(C(=O)NCCCn2ccnc2)s1 | 96 | inactive | 1.3 |  | 
11 | O=C(NCCCCn1ccnc1)c1ccc(Cl)nc1 |  |  | 8 | 94 | 
12 | O=C(NCCCCCn1ccnc1)c1cc2cc(Cl)ccc2[nH]1 | 100 |  | 0.007 |  | 
13 | O=C(NCCCn1ccnc1)c1ccc(Br)o1 | 82 | inactive |  |  | 
14 | O=C(NCCCCn1cncn1)c1ccc(Cl)s1 | 83 | inactive |  |  | 
15 | O=C(NC/C=C/Cn1ccnc1)c1ccc(Cl)s1 | 100 | inactive |  |  | 
16 | O=C(NCCCn1cncn1)c1cc2ccccc2o1 | 84 | inactive |  |  | 
17 | CC(CNC(=O)c1ccc(Cl)nc1)Cn1ccnc1 (stereo unspecified) |  |  |  | 98 | 
18 | CC(CCNC(=O)c1cc2cc(Cl)ccc2[nH]1)n1ccnc1 (stereo unspecified) | 98 |  | 0.05 |  | 
19 | Cc1ccc2c(Cl)c(C(=O)NCCCn3ccnc3)sc2c1 | 96 | inactive |  |  | 
20 | O=C(NCCCCCCCCn1ccnc1)c1ccc(Cl)s1 |  |  | 0.07 | 96 | 
21 | O=C(NCCCn1ccnc1)c1cc2cc(Cl)ccc2s1 | 100 | inactive | 0.1 |  | 
22 | CC(CCNC(=O)c1ccc(Cl)nc1)n1ccnc1 (stereo unspecified) |  |  | 3 | 98 | 
23 | O=C(NCCCn1ccnc1)c1sc2ccccc2c1Cl | 100 |  | 0.3 |  | 
24 | O=C(NCCCCn1ccnc1)c1cccs1 | 95 |  | 3 |  | 
25 | O=C(NCCCn1ccnc1)c1sc2cc(F)ccc2c1Cl | 96 | inactive |  |  | 
26 | O=C(NCCCn1ccnc1)c1ccc([N+](=O)[O-])o1 | 64 |  |  |  | Active
27 | O=C(NCCCn1ccnc1)c1cc2ccccc2[nH]1 | 94 |  |  |  | 
28 | Cc1nccn1CCCNC(=O)c1cc2ccccc2n1C | 56 | inactive |  |  | 

Row | SMILES | inhibition [1] [%] | Activity (Rattus norvegicus [2]) | IC50 (Thromboxane-A synthase) [µM] | inhibition [3] [%] | Activity (Rattus norvegicus [4])
29 | O=C(NCCCn1ccnc1)c1cc2cc(Cl)ccc2[nH]1 | 95 | inactive |  |  | 
30 | O=C(NCCCCCn1cncn1)c1ccc(Cl)s1 | 100 | inactive |  |  | 
31 | O=C(NCCCn1cnc(-c2ccccc2)c1)c1ccc(Cl)s1 | 70 | inactive |  |  | 
32 | Cc1nccn1CCCNC(=O)c1ccc(Cl)s1 | 78 |  |  |  | 
33 | O=C(NCCCCn1ccnc1)c1cc2cc(Cl)ccc2[nH]1 | 100 |  |  |  | 
34 | Cc1cn(CCCNC(=O)c2ccc(Cl)nc2)cn1 |  |  |  | 86 | 
35 | O=C(NCCCCCCn1ccnc1)c1ccc(Cl)s1 | 100 | inactive | 0.2 |  | 
36 | O=C(NCCn1ccnc1)c1sc2ccccc2c1Cl | 70 |  |  |  | 
37 | O=C(NCCCn1ccnc1)c1ccc(Cl)s1 | 95 |  | 0.6 |  | 
38 | Cc1cn(CCCNC(=O)c2ccc(Cl)s2)cn1 | 95 | inactive |  |  | 
39 | O=C(NCCCn1ccnc1)c1ccc(Cl)nc1 |  |  |  | 87 | 
40 | O=C(NCCCn1ccnc1)c1cccnc1 | 83 | inactive |  |  | 
41 | O=C(NCCCCn1ccnc1)c1sc2ccccc2c1Cl | 91 | inactive |  |  | 
42 | O=C(NCCCCCCCCn1ccnc1)c1cc2cc(Cl)ccc2[nH]1 |  |  | 0.027 | 93 | 
43 | O=C(NCCCCCn1ccnc1)c1ccc(Cl)nc1 |  |  | 3 | 100 | 
44 | CC(CCNC(=O)c1ccc(Cl)s1)n1ccnc1 (stereo unspecified) | 100 |  | 2 |  | 
45 | O=C(NCCCCCn1ccnc1)c1ccc(Cl)s1 | 100 | inactive | 0.2 |  | 
46 | O=C(NCCCn1cncn1)c1cccs1 | 30 | inactive |  |  | 
47 | O=C(NCCn1ccnc1)c1ccco1 | 65 |  |  |  | 
48 | Cc1cn(CCCNC(=O)c2cc3ccccc3n2C)cn1 | 85 | inactive |  |  | 
49 | O=C(NCCCn1ccnc1)c1cccs1 | 93 | inactive |  |  | 
50 | COc1ccc2[nH]c(C(=O)NCCCn3ccnc3)cc2c1 | 96 | inactive |  |  | 
51 | Cc1nccn1CCCNC(=O)c1ccc(Cl)nc1 |  |  |  | 44 | 
52 | O=C(NCCCn1ccnc1)c1cccnc1Cl |  |  |  | 64 | 
53 | O=C(NCCCCn1ccnc1)c1ccc(Cl)s1 | 99 |  | 0.2 |  | 
54 | O=C(NCCCn1cncn1)c1ccc(Cl)s1 | 64 | inactive |  |  | 
55 | Cc1cn(CCCNC(=O)c2cc3cc(Cl)ccc3[nH]2)cn1 | 100 | inactive |  |  | 
